Laboratory results reported in ChEMBL document CHEMBL5344432, “Identification of a Dual Autophagy and REV-ERB Inhibitor with in Vivo Anticancer Efficacy” (J Med Chem, 2024).
Converted amounts (≈) assume the structure as drawn. The source made the active and inactive calls. No cut-off for these calls is given here.

Tests used:
[1] = Metabolic stability in mouse liver microsomes assessed as half life preincubated for 15 mins followed by NADPH addition and measured after 1 to 2 hrs by LC-MS/MS analysis; assay type: ADME, Microsome; settings: liver microsomes, time 75-135 min
How it was run: (§1)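 Microsomal stability assessed in mouse, human, rat or dog liver microsomes with NADPH cofactor. Half-life and percent parent remaining at 60 and 120 min reported. Mean of at least two independent experiments, each in two technical replicates.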

[2] = Aqueous kinetic solubility of the compound in PBS at pH 7.4 at 250 uM incubated for 24 hrs by UPLC/MS analysis; assay type: physicochemical; settings: read-out: Kinetic_solubility
How it was run: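 Kinetic solubility measured in phosphate-buffered saline, pH 7.4. Mean of at least two independent experiments, each run in two technical replicates.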

[3] = Metabolic stability in rat liver microsomes assessed as parent compound remaining preincubated for 15 mins followed by NADPH addition and measured after 1 to 2 hrs by LC-MS/MS analysis; assay type: ADME, Microsome; settings: time 75-135 min; how it was run: as §1
[4] = Metabolic stability in mouse liver microsomes assessed as half life preincubated for 15 mins followed by UDPGA addition and measured after 2 hrs by LC-MS/MS analysis; assay type: ADME, Microsome; settings: time 135 min
How it was run: (§2)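 Mouse and human liver microsomes incubated with UDPGA cofactor. Half-life and percent parent remaining at 120 min reported. Mean of at least two independent experiments, each in two technical replicates.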

[5] = Metabolic stability in human liver microsomes assessed as half life preincubated for 15 mins followed by NADPH addition and measured after 1 to 2 hrs by LC-MS/MS analysis; assay type: ADME, Microsome; settings: liver microsomes, time 75-135 min; how it was run: as §1
[6] = tested on: BT-474; experiment: Cytotoxicity against human BT-474 cells; assay type: functional
How it was run: (§3)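 BT-474 breast cancer cells and nontumorigenic HMECs treated 48 h with concentrations up to 30 μM. CC50 derived from concentration–response viability plots. Values >30 μM assigned when viability fell by less than 50% of vehicle at 30 μM. Mean ± SEM, n ≥ 3.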

[7] = Metabolic stability in dog liver microsomes assessed as half life preincubated for 15 mins followed by NADPH addition and measured after 1 to 2 hrs by LC-MS/MS analysis; assay type: ADME, Canis lupus familiaris, Microsome; settings: time 75-135 min; how it was run: as §1
[8] = Metabolic stability in mouse liver microsomes assessed as half-life preincubated for 15 mins followed by UDPGA addition and measured after 2 hrs by LC-MS/MS analysis
[9] = Metabolic stability in human liver microsomes assessed as parent compound remaining preincubated for 15 mins followed by NADPH addition and measured after 2 hrs by LC-MS/MS analysis; assay type: ADME, Microsome; settings: time 135 min, read-out: Stability; how it was run: as §1
[10] = Metabolic stability in rat liver microsomes assessed as half life preincubated for 15 mins followed by NADPH addition and measured after 1 to 2 hrs by LC-MS/MS analysis; assay type: ADME, Microsome; settings: time 75-135 min; how it was run: as §1
[11] = Metabolic stability in human liver microsomes assessed as parent compound remaining preincubated for 15 mins followed by NADPH addition and measured after 1 hr by LC-MS/MS analysis; assay type: ADME, Microsome; settings: time 75 min, read-out: Stability; how it was run: as §1
[12] = Metabolic stability in mouse liver microsomes assessed as parent compound remaining preincubated for 15 mins followed by NADPH addition and measured after 2 hrs by LC-MS/MS analysis; assay type: ADME, Microsome; settings: time 135 min, read-out: Stability; how it was run: as §1
[13] = tested on: HMEC; experiment: (§4) Cytotoxicity against HMECs; assay type: toxicity, cell-based; settings: human, hmec; how it was run: as §3
[14] = Metabolic stability in human liver microsomes assessed as parent compound remaining preincubated for 15 mins followed by UDPGA addition and measured after 2 hrs by LC-MS/MS analysis; assay type: ADME, Microsome; settings: time 135 min, read-out: Stability; how it was run: as §2
[15] = Metabolic stability in mouse liver microsomes assessed as parent compound remaining preincubated for 15 mins followed by NADPH addition and measured after 1 hr by LC-MS/MS analysis; assay type: ADME, Microsome; settings: time 75 min, read-out: Stability; how it was run: as §1
[16] = Metabolic stability in dog liver microsomes assessed as parent compound remaining preincubated for 15 mins followed by NADPH addition and measured after 1 to 2 hrs by LC-MS/MS analysis; assay type: ADME, Canis lupus familiaris, Microsome; settings: time 75-135 min; how it was run: as §1
[17] = Inhibition of REV-ERBbeta (unknown origin) transcription expressed in HEK293 cells incubated for 24 hrs by gaussia luciferase based assay; assay type: cell-based; settings: Homo sapiens, HEK293, 24 h
How it was run: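 HEK-293 cells cotransfected with REV-ERBβ and a luciferase reporter driven by two repeats of a REV-ERB response element (RevRE) consensus, then treated across a concentration range. Luciferase activity is expressed as fold of DMSO vehicle, mean ± SEM, n = 6, and EC50 is taken from the concentration-response curve. A parallel reporter carrying a mutated RevRE served as a specificity control.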

[18] = tested on: HCT-116; experiment: Cytotoxicity against human HCT-116 cells; assay type: functional
How it was run: (§5)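 Human cancer lines (A375, MDA-MB-231, OMM-1, UPMM-2, CAPAN-2, HepG2, HT-29, HCT116) treated up to 30 μM. CC50 derived from concentration–response viability plots. Mean ± SEM, n ≥ 6. Two-tailed unpaired t test used between compounds.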

[19] = tested on: A375 (human); experiment: Inhibition of autophagy in human A375 cells expressing EGFP-LC3B assessed as accumulation of autophagosome after 24 hrs by Hoechst 33342 staining based fluorescent microscopy analysis; settings: dose 1.25-5 µM
[20] = tested on: HT-29; experiment: Cytotoxicity against human HT-29 cells; assay type: functional; how it was run: as §5
[21] = tested on: A-375; experiment: Cytotoxicity against human A-375 cells; assay type: functional; how it was run: as §5
[22] = tested on: Capan-2; experiment: Cytotoxicity against human Capan-2 cells; assay type: functional; how it was run: as §5
[23] = Cytotoxicity against human OMM-1 cells; assay type: functional; how it was run: as §5
[24] = as §4; assay type: toxicity, cell-based, HMEC; settings: human, HMEC cells; how it was run: as §3
[25] = tested on: A375 (human); experiment: Inhibition of autophagy in human A375 cells expressing EGFP-LC3B assessed as increase in LC3-II protein level at 2.5 uM after 24 hrs by immunoblotting analysis
[26] = Cytotoxicity against human UPMM-2 cells; assay type: functional; how it was run: as §5
[27] = tested on: HepG2; experiment: Cytotoxicity against human HepG2 cells; assay type: functional; how it was run: as §5
[28] = tested on: MDA-MB-231; experiment: Cytotoxicity against human MDA-MB-231 cells; assay type: functional; how it was run: as §5

solubility kinetic at 24 h, 250 µM [2]	half-life [4]	half-life [5]	t1/2 at 2 h [8]	remaining at 2 h [9]	remaining at 1 h [11]	remaining at 2 h [12]	remaining at 2 h [14]	remaining at 1 h [15]	Compound	CC50 [6]	other results
245 µM (≈ 94.2 µg/mL)	> 2 h	> 2 h	> 2 h	54%	75%	74%	95%	82%	Fc1ccc(C2(NCc3cc(CC4CCNCC4)ccc3F)CCCC2)cc1	2.29 µM	half-life [1]: > 2 h; Stability [3]: 75%; half-life ([7]; liver microsomes): > 1 h; half-life ([10]; liver microsomes): > 1 h; CC50 [13]: 17.2 µM; Stability [16]: 83%
235 µM (≈ 89.4 µg/mL)	> 2 h	> 2 h	> 2 h	50%	79%	39%	> 95%	66%	CN1CCC(Cc2cccc(CNC3(c4ccc(F)cc4)CCCC3)c2)CC1	5.93 µM	EC50 [17]: 3.78 µM; CC50 [18]: 13.5 µM; inhibition [19]: Dose-Dependent Effect; CC50 [20]: 18.9 µM; CC50 [21]: 5.67 µM; CC50 [22]: > 30 µM; t1/2 ([7]; microsomes): 0.933 h; t1/2 ([10]; microsomes): 0.733 h; CC50 [23]: 2.28 µM; CC50 [24]: > 30 µM; inhibition [25]: Active; CC50 [26]: 1.91 µM; CC50 [27]: 2.8 µM; CC50 [28]: 7.42 µM
